Assay results as given in ChEMBL document CHEMBL1154598, “7-Hydroxy-benzopyran-4-one derivatives: a novel pharmacophore of peroxisome proliferator-activated receptor alpha and -gamma (PPARalpha and gamma) dual agonists” (J Med Chem, 2009).

What was measured:
[1] = Cytotoxicity against HEK293 cells assessed as viable cells at 0.1 uM after 48 hrs by aqueous one solution cell proliferation assay relative to control; assay type: cell-based; details: human, read-out: Activity
Summary of the method: (§1)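 HEK293 cells were seeded overnight, then exposed to 0–100 μM compound for 48 h at 37 °C in 5% CO₂. MTS reagent was added for a further 2 h and absorbance read at 490 nm. Viability is given as % relative to DMSO vehicle control. Two experiments, each in quadruplicate.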

HEK293 = assay: Cytotoxicity against HEK293 cells assessed as decrease in viable cells at 50 uM after 48 hrs by aqueous one solution cell proliferation assay relative to control; assay type: cell-based; details: human, hek293, 48 h; summary of the method: as §1
[2] = biological target: T1, Peroxisome proliferator-activated receptor gamma (Homo sapiens) (UniProt P37231); assay: Agonist activity at human PPARgamma expressed in HEK293 cells co-transfected with PPRE assessed as beta-galactosidase signal at 25 uM after 48 hrs by reporter gene assay relative to control; assay type: functional, cell-based
T1 sequence (whole entry): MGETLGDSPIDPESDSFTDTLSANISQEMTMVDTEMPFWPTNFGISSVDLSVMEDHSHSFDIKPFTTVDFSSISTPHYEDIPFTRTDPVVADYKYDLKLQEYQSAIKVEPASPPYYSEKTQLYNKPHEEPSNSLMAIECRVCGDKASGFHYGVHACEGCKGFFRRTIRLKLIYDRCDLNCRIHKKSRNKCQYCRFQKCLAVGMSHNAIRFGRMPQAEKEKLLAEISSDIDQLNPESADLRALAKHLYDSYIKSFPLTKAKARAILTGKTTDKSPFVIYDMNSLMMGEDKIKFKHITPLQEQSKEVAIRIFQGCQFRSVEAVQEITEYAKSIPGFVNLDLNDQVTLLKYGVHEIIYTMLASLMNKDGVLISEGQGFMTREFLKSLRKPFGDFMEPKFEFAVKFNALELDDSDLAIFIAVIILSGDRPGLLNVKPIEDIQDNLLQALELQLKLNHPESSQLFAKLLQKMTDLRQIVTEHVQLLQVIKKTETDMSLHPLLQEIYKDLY
Summary of the method: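 HEK293 cells were transfected with FuGENE 6 using a PPRE-luciferase reporter, pSG5-hPPARγ1 and a β-galactosidase control plasmid. After 24 h they were replated at 5 × 10⁴ cells/well, attached overnight, then treated for 48 h with 0.1% DMSO as vehicle. Luciferase was read, normalized to the β-gal signal and reported as fold activation over vehicle. Mean of two experiments in triplicate.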

[3] = biological target: T2, Peroxisome proliferator-activated receptor gamma (Homo sapiens, UniProt P37231); assay: Agonist activity at human PPARgamma assessed as luciferase activity by transactivation assay; assay type: functional
T2 sequence (P37231 whole entry): T1 sequence (whole entry)
Summary of the method: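 Transiently transfected HEK293 (PPRE-luciferase reporter plus pSG5-hPPARγ1 and β-gal control), compound exposure 48 h. EC50 is the ligand concentration giving half-maximal fold induction of β-gal-normalized luciferase, fitted by nonlinear regression. Means of three experiments.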

[4] = biological target: T3, Peroxisome proliferator-activated receptor alpha (Homo sapiens, UniProt Q07869); assay: Agonist activity at human PPARalpha assessed as luciferase activity by transactivation assay; assay type: functional
T3 sequence (Q07869 whole entry): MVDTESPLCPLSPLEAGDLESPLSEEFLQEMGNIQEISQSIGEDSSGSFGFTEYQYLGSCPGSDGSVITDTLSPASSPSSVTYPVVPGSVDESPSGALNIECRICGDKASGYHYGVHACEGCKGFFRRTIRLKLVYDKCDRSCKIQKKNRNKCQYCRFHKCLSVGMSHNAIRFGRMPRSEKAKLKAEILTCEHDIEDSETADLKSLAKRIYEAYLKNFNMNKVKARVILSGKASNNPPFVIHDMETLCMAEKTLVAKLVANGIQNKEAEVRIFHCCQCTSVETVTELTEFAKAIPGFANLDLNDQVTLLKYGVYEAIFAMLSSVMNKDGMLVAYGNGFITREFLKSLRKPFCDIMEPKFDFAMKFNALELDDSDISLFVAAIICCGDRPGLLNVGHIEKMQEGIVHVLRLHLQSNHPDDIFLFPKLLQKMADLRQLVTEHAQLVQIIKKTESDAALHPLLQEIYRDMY

[5] = biological target: T4, Peroxisome proliferator-activated receptor alpha (Homo sapiens) (UniProt Q07869); assay: Agonist activity at human PPARalpha expressed in HEK293 cells co-transfected with PPRE assessed as beta-galactosidase signal at 25 uM after 48 hrs by reporter gene assay relative to control; assay type: functional, cell-based
T4 sequence (whole entry): T3 sequence (Q07869 whole entry)
Summary of the method: (§2)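 Human PPARα transactivation in HEK293 cells grown in DMEM/F-12 with 10% heat-inactivated FBS. Cells were transfected with FuGENE 6 using a PPRE-luciferase reporter, pBI-G-hPPARα and a β-galactosidase control plasmid. After 24 h they were replated at 5 × 10⁴ cells/well, attached overnight, then dosed for 48 h with 0.1% DMSO as vehicle. Luciferase was normalized to β-gal and expressed as fold over vehicle. Two experiments, each in triplicate.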

[6] = biological target: T4, Peroxisome proliferator-activated receptor alpha (Homo sapiens); assay: Agonist activity at human PPARalpha expressed in HEK293 cells co-transfected with PPRE assessed as beta-galactosidase signal at 40 uM after 48 hrs by reporter gene assay relative to control; assay type: functional, cell-based; summary of the method: as §2
[7] = Cytotoxicity against HEK293 cells assessed as viable cells at 10 uM after 48 hrs by aqueous one solution cell proliferation assay relative to control; assay type: cell-based; details: human, read-out: Activity; summary of the method: as §1
[8] = Cytotoxicity against HEK293 cells assessed as viable cells at 100 uM after 48 hrs by aqueous one solution cell proliferation assay relative to control; assay type: cell-based; details: human, read-out: Activity; summary of the method: as §1
[9] = Cytotoxicity against HEK293 cells assessed as viable cells at 50 uM after 48 hrs by aqueous one solution cell proliferation assay relative to control; assay type: cell-based; details: human, read-out: Activity; summary of the method: as §1

fold change (FC) [2]	EC50 [3] [µM]	EC50 [4] [µM]	fold change (FC) [5]	fold change (FC) [6]	Structure (SMILES)	viability at 48 h, 0.1 µM [1] [%]	Activity (HEK293) [%]	viability at 48 h, 10 µM [7] [%]	viability at 48 h, 100 µM [8] [%]	viability at 48 h, 50 µM [9] [%]
–	–	–	–	–	CC(C)OC(=O)C(C)(C)Oc1ccc(C(=O)c2ccc(Cl)cc2)cc1 [FENOFIBRATE]	> 90	38	–	–	–
38.5	26.9	8.9	5.6	11.7	O=c1c(-c2ccc3c(c2)OCO3)coc2cc(O)ccc12 [PSEUDOBAPTOGENIN]	–	–	> 90	> 60	> 67
